Results pooled from the literature.
Compare with care: the assays were run in different laboratories.
Target: Amine oxidase [flavin-containing] A (MAOA, Homo sapiens, UniProt P21397)
Effect on: enzyme activity
Mode: inhibitor
One construct used (P21397 1-527): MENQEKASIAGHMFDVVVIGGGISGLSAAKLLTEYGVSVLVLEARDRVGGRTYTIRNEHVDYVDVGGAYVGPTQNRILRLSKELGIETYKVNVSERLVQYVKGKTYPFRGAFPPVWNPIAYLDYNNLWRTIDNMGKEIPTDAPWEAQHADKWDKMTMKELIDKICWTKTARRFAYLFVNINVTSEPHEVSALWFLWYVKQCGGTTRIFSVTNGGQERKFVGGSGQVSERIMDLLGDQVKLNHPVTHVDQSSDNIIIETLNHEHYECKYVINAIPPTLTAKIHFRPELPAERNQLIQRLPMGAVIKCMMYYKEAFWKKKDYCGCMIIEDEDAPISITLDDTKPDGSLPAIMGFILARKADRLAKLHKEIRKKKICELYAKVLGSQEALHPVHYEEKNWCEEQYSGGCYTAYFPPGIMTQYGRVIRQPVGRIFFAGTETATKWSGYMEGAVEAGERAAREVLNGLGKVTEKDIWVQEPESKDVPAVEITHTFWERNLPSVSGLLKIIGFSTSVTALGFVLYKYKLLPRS

| SMILES | assay | conditions | measurement | value |
| --- | --- | --- | --- | --- |
| C#CCOc1ccc(/C=C/C(=O)N2CCc3ccccc3C2)cc1OC | fluorescence |  | IC50 | 64 µM |
| CN1CCN(C(=O)CN[C@@H]2C[C@H]2c2ccc(OCc3ccccc3)cc2)CC1 | luciferase |  | IC50 | 0.51 µM |
| COc1cc(/C=C/C(=O)N2CCc3ccccc3C2)ccc1OC1CCCCC1 | fluorescence |  | IC50 | 65.3 µM |
| O=c1c(O)c(-c2ccc(O)c(O)c2)oc2cc(O)ccc12 |  |  | IC50 | 4.62 µM |
| COc1ccc(/C=C/C(=O)N2CCC(Cc3ccccc3)CC2)cc1OC | fluorescence |  | IC50 | 66.1 µM |
| O=C(Nc1ccc([N+](=O)[O-])cc1Cl)c1cc2ccccc2o1 |  |  | IC50 | 0.293 µM |
| c1cc2c(cc1C1CCCCC1)c1c3n2CCNC3CCC1 (centres unmarked) |  | pH 7.5 | Ki | 5.3 µM |
| O=C1c2c(O)cc(O)cc2O[C@H](c2ccc(O)cc2)[C@H]1O |  |  | IC50 | 14.6 µM |
| O=C(O)c1cc(O)c2c(c1)C(=O)c1cc(O)cc(O)c1C2=O |  |  | IC50 | 47.1 µM |
| O=C1C[C@@H](c2ccc(O)cc2)Oc2cc(O)cc(O)c21 |  |  | IC50 | 8.64 µM |
| COC(=O)c1ccc(C(=O)OC)c(NC(=O)c2cc(Cl)ccc2O)c1 |  |  | IC50 | > 5 µM |
